IC50 data for 17 molecules are collected here from ChEMBL document CHEMBL1153571, “New imidazo[1,2-a]quinoxaline derivatives: synthesis and in vitro activity against human melanoma” (Eur J Med Chem, 2009).

Structures are written as SMILES.

In this test the test system is A-375. The experiment in a line: Cytotoxicity against human A375 cells after 96 hrs by MTT assay. Format: functional, cell-based. Conditions: A-375, 96 h. The method in brief: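 A375 human melanoma cells (ATCC) in RPMI-1640 with 10% heat-inactivated FBS, 2 mM L-glutamine, penicillin/streptomycin/amphotericin B, 37 °C, 5% CO2. Plated at 5000 cells/well, attached overnight. Compounds added in 1% DMSO/medium over a log dilution range and left for 96 h. MTT then added for 4 h at 37 °C. Formazan dissolved in isopropanol/1 M HCl (96/4), read at 570 nm. Survival expressed as % of vehicle control, IC50 taken from sigmoidal curves. At least three experiments in triplicate.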
In turn, `CNc1nc2ccccc2n2c(-c3cccc(C#N)c3)cnc12` returned an IC50 of 27000 nM.
`CNc1nc2ccccc2n2c(-c3cccc(Cl)c3)cnc12` registered an IC50 of 1780 nM.
Under `CNc1nc2ccccc2n2c(-c3ccoc3)cnc12` stands 74100 nM; under `CNc1nc2ccccc2n2c(-c3cccc(F)c3)cnc12`, 24900 nM.
Take `CC(C)Cn1cnc2c(N)nc3ccccc3c21` [IMIQUIMOD]: it took 70300 nM to reach half-maximal inhibition (IC50).
Under `CNc1nc2ccccc2n2c(-c3ccc(OC)cc3)cnc12` stands 370 nM; under `CNc1nc2ccccc2n2c(CCc3ccccc3)cnc12`, 1570 nM; under `CNc1nc2ccccc2n2c(-c3ccccc3)cnc12`, 2190 nM.
Under `CNc1nc2ccccc2n2c(-c3cccc(O)c3)cnc12` stands 560 nM; under `CCOP(=O)(OCC)C(C)NC(=O)N(CCCl)N=O` (configuration not stated) [FOTEMUSTINE], 173000 nM.
`CNc1nc2ccccc2n2c(-c3cccc(C(=O)O)c3)cnc12` yielded an IC50 of 3470 nM.
Under `CCOc1cccc(-c2cnc3c(NC)nc4ccccc4n23)c1` stands 300 nM; under `CNc1nc2ccccc2n2c(-c3cccc(C(F)(F)F)c3)cnc12`, 1280 nM.
Under `CNc1nc2ccccc2n2c(-c3cccc(OC)c3)cnc12` stands 200 nM; under `CNc1nc2ccccc2n2c(-c3ccccc3OC)cnc12`, 122000 nM.
With `CNc1nc2ccccc2n2c(-c3cccc(Br)c3)cnc12`, the IC50 was 650 nM.
Then `CNc1nc2ccccc2n2c(-c3cccc([N+](=O)[O-])c3)cnc12`, with 40000 nM.
